Measured values: ChEMBL document CHEMBL1921792, “Synthesis and anticonvulsant activity of trans- and cis-2-(2,6-dimethylphenoxy)-N-(2- or 4-hydroxycyclohexyl)acetamides and their amine analogs” (Bioorg Med Chem, 2011)
Active and inactive are the calls of the source.

Key:
Mus musculus [1] = test: Anticonvulsant activity against subcutaneous pentylenetetrazole-induced seizures in mouse at 100 mg/kg, ip after 0.5 hrs; type: functional, organism-based; set-up: dose 100 mg/kg
Method in brief: (§1)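 Phase I screen in mice. Compound given ip as a suspension in 0.5% methylcellulose, read at 30 min and 4 h. Pentylenetetrazole 85 mg/kg in 0.9% NaCl was injected sc into the posterior midline and animals watched ≥30 min. Protection meant no clonic spasm lasting ≥5 s. Groups of 1–8 animals; result is protected/tested.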

Mus musculus [2] = test: Anticonvulsant activity in mouse assessed as protection against maximal electric shock-induced seizures at 100 mg/kg, ip after 0.5 hrs; type: functional, organism-based; set-up: dose 100 mg/kg
Method in brief: (§2)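 Phase I maximal electroshock screen in mice. Compound given ip as a suspension in 0.5% methylcellulose at 30, 100 or 300 mg/kg, tested at 30 min and 4 h. Small groups (1–8); result is number protected/number tested.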

Mus musculus [3] = test: Neurotoxicity in mouse assessed as inability to maintain equilibrium on rotarod at 100 mg/kg, ip after 4 hrs by rotarod test; type: toxicity, organism-based; set-up: dose 100 mg/kg, route intraperitoneal; conditions: in vivo
Method in brief: (§3)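 Drug given ip to mice as a suspension in 0.5% methylcellulose. At the stated time after dosing, each mouse was placed on a 1 inch knurled rod turning at 6 rpm. Neurotoxicity = inability to stay balanced at least 1 min in each of three trials. Scored as animals toxic/animals tested in small groups.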

Mus musculus [4] = test: Anticonvulsant activity in mouse assessed as protection against maximal electric shock-induced seizures at 30 mg/kg, ip after 4 hrs; type: functional, organism-based; set-up: dose 30 mg/kg; method in brief: as §2
Mus musculus [5] = test: Anticonvulsant activity in mouse assessed as protection against maximal electric shock-induced seizures at 100 mg/kg, ip after 4 hrs; type: functional, organism-based; set-up: dose 100 mg/kg; method in brief: as §2
Mus musculus [6] = test: Anticonvulsant activity in mouse assessed as protection against maximal electric shock-induced seizures at 30 mg/kg, ip after 0.5 hrs; type: functional, organism-based; set-up: dose 30 mg/kg; method in brief: as §2
Mus musculus [7] = test: Neurotoxicity in mouse assessed as inability to maintain equilibrium on rotarod at 30 mg/kg, ip after 0.5 hrs by rotarod test; type: toxicity, organism-based; set-up: dose 30 mg/kg, route intraperitoneal; conditions: in vivo; method in brief: as §3
Mus musculus [8] = test: Anticonvulsant activity against subcutaneous pentylenetetrazole-induced seizures in mouse at 100 mg/kg, ip after 4 hrs; type: functional, organism-based; set-up: dose 100 mg/kg; method in brief: as §1
Mus musculus [9] = test: Anticonvulsant activity against subcutaneous pentylenetetrazole-induced seizures in mouse at 30 mg/kg, ip after 4 hrs; type: functional, organism-based; set-up: dose 30 mg/kg; method in brief: as §1
Mus musculus [10] = test: Neurotoxicity in mouse assessed as inability to maintain equilibrium on rotarod at 300 mg/kg, ip after 0.5 hrs by rotarod test; type: toxicity, organism-based; set-up: dose 300 mg/kg, route intraperitoneal; conditions: in vivo; method in brief: as §3
Mus musculus [11] = test: Anticonvulsant activity against subcutaneous pentylenetetrazole-induced seizures in mouse at 30 mg/kg, ip after 0.5 hrs; type: functional, organism-based; set-up: dose 30 mg/kg; method in brief: as §1
Mus musculus [12] = test: Neurotoxicity in mouse assessed as inability to maintain equilibrium on rotarod at 30 mg/kg, ip after 4 hrs by rotarod test; type: toxicity, organism-based; set-up: dose 30 mg/kg, route intraperitoneal; conditions: in vivo; method in brief: as §3
Mus musculus [13] = species on record: Mus musculus; test: Activation of GABA receptor in mouse cortical neurons assessed as potentiation of GABA-induced effect at 100 umol at -70 mV holding potential by whole-cell patch clamp electrophysiological assay relative to control
Method in brief: (§4)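 Whole-cell patch clamp on primary cultured murine cortical neurons, borosilicate glass electrodes. Responses to GABA, NMDA or kainate were recorded with the compound present, as % of control stimulation. Compound at 100 µmol, holding potential -70 mV. Significance p < 0.05.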

Rattus norvegicus [14] = test: Anticonvulsant activity in fully kindled rat hippocampus assessed as protection against focal seizures at 100 mg/kg, ip after 15 mins; type: functional, organism-based; set-up: dose 100 mg/kg
Method in brief: (§5)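 Rat hippocampus kindled with 50 Hz AC, […] for 1 s, every 0.5 h for 6 h, every other day for 10 days (60 cycles), reaching Racine stage 5. Compound 100 mg/kg ip; seizures re-induced at 15–135 min. Racine score below 3 counts as protection.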

N1E-115 [15] = test: Blockade of voltage-gated sodium channel in mouse N1E-115 cells assessed as stimulation at 100 umol at -60 mV holding potential by whole-cell patch clamp electrophysiological assay relative to control; type: cell-based
Mus musculus [16] = test: Anticonvulsant activity in mouse assessed as protection against maximal electric shock-induced seizures at 130 mg/kg, ip after 2 hrs; type: functional, organism-based; set-up: dose 130 mg/kg
Method in brief: (§6)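 Time-to-peak-effect assay: MES protection read at 0.25–4 h after dosing. Mice ip (60–130 mg/kg), rats po (15 or 30 mg/kg) or ip (30 mg/kg). Groups of 4–8; result is protected/tested.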

N1E-115 [17] = test: Blockade of voltage-gated sodium channel in mouse N1E-115 cells assessed as stimulation at 100 umol at -90 mV holding potential by whole-cell patch clamp electrophysiological assay relative to control; type: cell-based
Method in brief: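 Whole-cell patch clamp with borosilicate glass electrodes on single cultured N1E-115 neuroblastoma cells. Compound at 100 µmol, holding potential -90 mV. Voltage-dependent sodium current expressed as % of control stimulation (no compound). Results from 5–8 cells averaged with SEM; significance by Student's t-test.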

Mus musculus [18] = test: Anticonvulsant activity against subcutaneous pentylenetetrazole-induced seizures in mouse at 300 mg/kg, ip after 0.5 hrs; type: functional, organism-based; set-up: dose 300 mg/kg; method in brief: as §1
Mus musculus [19] = test: Anticonvulsant activity in mouse assessed as protection against maximal electric shock-induced seizures at 130 mg/kg, ip after 4 hrs; type: functional, organism-based; set-up: dose 130 mg/kg; method in brief: as §6
Mus musculus [20] = test: Anticonvulsant activity in mouse assessed as protection against maximal electric shock-induced seizures at 130 mg/kg, ip after 0.25 hrs; type: functional, organism-based; set-up: dose 130 mg/kg; method in brief: as §6
Mus musculus [21] = species on record: Mus musculus; test: Activation of NMDA receptor in mouse cortical neurons assessed as potentiation of NMDA/glycine-induced effect at 100 umol at -70 mV holding potential by whole-cell patch clamp electrophysiological assay relative to control; method in brief: as §4
Rattus norvegicus [22] = test: Anticonvulsant activity in fully kindled rat hippocampus assessed as protection against focal seizures at 100 mg/kg, ip after 45 mins; type: functional, organism-based; set-up: dose 100 mg/kg; method in brief: as §5
Mus musculus [23] = test: Anticonvulsant activity in mouse assessed as protection against maximal electric shock-induced seizures at 130 mg/kg, ip after 0.5 hrs; type: functional, organism-based; set-up: dose 130 mg/kg; method in brief: as §6
Mus musculus [24] = test: Anticonvulsant activity in mouse assessed as protection against maximal electric shock-induced seizures at 300 mg/kg, ip after 4 hrs; type: functional, organism-based; set-up: dose 300 mg/kg; method in brief: as §2
Mus musculus [25] = test: Anticonvulsant activity against subcutaneous pentylenetetrazole-induced seizures in mouse assessed as increase in tonic threshold at 106 mg/kg, ip by threshold tonic extension test; type: functional, organism-based; set-up: dose 106 mg/kg
Method in brief: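 Threshold tonic extension test in mice. The compound was given ip, then pentylenetetrazol was infused until the first twitch and the first clonus. PTZ dose was calculated from the infusion speed. Mean of 8 animals ± S.E.M.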

Rattus norvegicus [26] = test: Anticonvulsant activity in rat assessed as protection against maximal electric shock-induced seizures at 30 mg/kg, po after 0.25 hrs; type: functional, organism-based; set-up: dose 30 mg/kg
Method in brief: (§7)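 MES test in rats dosed orally at 30 mg/kg as a suspension in 0.5% methylcellulose, read at 0.25–4 h. Four rats per time point; result is protected/tested.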

Rattus norvegicus [27] = test: Anticonvulsant activity in rat assessed as protection against maximal electric shock-induced seizures at 30 mg/kg, po after 0.5 hrs; type: functional, organism-based; set-up: dose 30 mg/kg; method in brief: as §7
Mus musculus [28] = species on record: Mus musculus; test: Activation of kainate receptor in mouse cortical neurons assessed as potentiation of kainate-induced effect at 100 umol at -70 mV holding potential by whole-cell patch clamp electrophysiological assay relative to control; method in brief: as §4
Mus musculus [29] = test: Anticonvulsant activity in mouse assessed as protection against maximal electric shock-induced seizures at 90 mg/kg, ip after 0.25 hrs; type: functional, organism-based; set-up: dose 90 mg/kg; method in brief: as §6
[30] = Neurotoxicity in po dosed rat assessed as neurological deficit […]; type: toxicity, organism-based; conditions: in vivo
Method in brief: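 Rats dosed orally with a suspension in 0.5% methylcellulose. Neurological deficit judged by ataxia and loss of placing response and muscle tone.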

[31] = Neurotoxicity in ip dosed mouse assessed as inability to maintain equilibrium on rotarod by rotarod test; type: toxicity, organism-based; conditions: in vivo
Method in brief: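 Mice dosed ip with a suspension in 0.5% methylcellulose, then placed on a 1 inch knurled plastic rod rotating at 6 rpm. Toxicity = failure to keep equilibrium for at least 1 min in each of three trials.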

Mus musculus [32] = species on record: Mus musculus; test: Protective index, ratio of TD50 for neurotoxicity in mouse to ED50 for inhibition of maximal electroshock-induced seizures in mouse; type: functional
Rattus norvegicus [33] = test: Anticonvulsant activity in po dosed rat assessed as protection against maximal electric shock-induced seizures; type: functional
Rattus norvegicus [34] = species on record: Rattus norvegicus; test: Protective index, ratio of TD50 for neurotoxicity in rat to ED50 for inhibition of maximal electroshock-induced seizures in rat; type: functional
Mus musculus [35] = test: Anticonvulsant activity in ip dosed mouse assessed as protection against maximal electric shock-induced seizures; type: functional; conditions: Mus musculus, ip; read-out: ED50

SMILES: Cc1cccc(C)c1OCCNC1CCC(O)CC1 (racemic)
- Activity (Mus musculus [1]): inactive
- Activity (Mus musculus [2]): Active
- Activity (Mus musculus [3]): Non-toxic
- Activity (Mus musculus [4]): inactive
- Activity (Mus musculus [5]): inactive
- Activity (Mus musculus [6]): inactive
- Activity (Mus musculus [7]): Non-toxic
- Activity (Mus musculus [8]): inactive
- Activity (Mus musculus [9]): inactive
- Activity (Mus musculus [10]): Toxic
- Activity (Mus musculus [11]): inactive
- Activity (Mus musculus [12]): Non-toxic

SMILES: Cc1cccc(C)c1OCC(=O)NC1CCCCC1O (racemic; 1)
- Activity (Mus musculus [13]): 179%
- Activity (Rattus norvegicus [14]): Active
- Activity (Mus musculus [4]): inactive
- Activity (N1E-115 [15]): 39%
- Activity (Mus musculus [16]): inactive
- Activity (N1E-115 [17]): 85%
- Activity (Mus musculus [18]): Active
- Activity (Mus musculus [5]): inactive
- Activity (Mus musculus [6]): inactive
- Activity (Mus musculus [19]): inactive
- Activity (Mus musculus [20]): Active
- Activity (Mus musculus [21]): 104%
- Activity (Rattus norvegicus [22]): Active
- Activity (Mus musculus [23]): Active
- Activity (Mus musculus [24]): inactive
- Activity (Mus musculus [25]): Active
- Activity (Rattus norvegicus [26]): Active
- Activity (Mus musculus [8]): inactive
- Activity (Mus musculus [9]): inactive
- Activity (Rattus norvegicus [27]): Active
- Activity (Mus musculus [28]): 98%
- Activity (Mus musculus [11]): inactive
- Activity (Mus musculus [29]): Active

SMILES: O=C1NC(=O)C(c2ccccc2)(c2ccccc2)N1 [PHENYTOIN]
- TD50 [30]: > 500 mg/kg
- TD50 [31]: 34.5 mg/kg
- Activity (N1E-115 [17]): 78%
- Ratio TD50/ED50 (Mus musculus [32]): 6.6
- ED50 (Rattus norvegicus [33]): 32.2 mg/kg
- Ratio TD50/ED50 (Rattus norvegicus [34]): >22
- ED50 (Mus musculus [35]): 6.48 mg/kg
